For 167 variants, yeast fitness results are on record in the RNAGym collection of RNA variant scans (doi:10.1126/science.aae0568).

Variants at the floor of the assay were thinned out.

To fix the notation:
B1: tRNA (parent)
chain: GUUCCGUUGGCGUAAUGGUAACGCGUCUCCCUCCUAAGGAGAAGACUGCGGGUUCGAGUCCCGUACGGAACG

This data set covers variants of B1. Nature of the data set: yeast fitness relative to wild type (ratio to wild type); higher = fitter; tRNA-Arg(CCU), competitive growth, 37 C, YPD. Summed up:
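For this measurement, the tRNA-Arg(CCU) gene was varied by chemical synthesis at a 3% per-site mutation rate across 69 sites, and each variant was placed at the native genomic locus in Saccharomyces cerevisiae. The pooled strains went through a 24-hour competition in YPD at 37°C in six parallel replicates, with amplicons from start and end populations read by 100-nucleotide paired-end sequencing. Darwinian fitness relative to wild type followed from the change in each genotype's frequency. Genotypes needed ≥ 100 starting reads, and estimates < 0.5 were set to 0.5.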
As for U13A U16A U54A A65G, the yeast fitness was at most 0.5.

U8A G18A U32C: the yeast fitness is at most 0.5.

Consider G12A A15G C27A, for which the yeast fitness is at most 0.5.

For the variant C22U G67C, the yeast fitness turned out to be 0.822.

Take C4A U16A C29G U32C C55U C66U: the yeast fitness was at most 0.5.

With C30A G41C G51A, the yeast fitness was at most 0.5.

As to U16G G56C, the yeast fitness is at most 0.5.

Consider C5A A20C A57U, for which the yeast fitness is at most 0.5.

For the variant C4A G23A C24G C61A C66U, the yeast fitness was at most 0.5.

As to C4G A20C A40G G52C, the yeast fitness worked out at 0.6.

Take U32G U35G A36C A37G C61G A70G: the yeast fitness was at most 0.5.

For the variant C55U G63A A69C, the yeast fitness turned out to be 0.537.

For C4G A20U C31G C62A, the yeast fitness is at most 0.5.

With C24G C30G G39A G52A C55U, the yeast fitness is at most 0.5.

As for A40G C46U U64C, the yeast fitness turned out to be 0.607.

Consider U3G C11U U19C A20U A42C C49U G56C, for which the yeast fitness was at most 0.5.

With C5U A37G G56C, the yeast fitness was 0.533.

G10A A20C C27G A40G: the yeast fitness was at most 0.5.

Consider A20G C34G A42C A43U, for which the yeast fitness came out at 0.604.

With U13C G25A C33G G41C C61G A65U, the yeast fitness is at most 0.5.

For the variant C5U U8G U28C A36G, the yeast fitness was at most 0.5.

Consider G56C A65C, for which the yeast fitness was 0.754.

Take G6A G44A: the yeast fitness is 0.737.

Regarding C4A G18C A43C, the yeast fitness is at most 0.5.

Turning to C30G G67U, the yeast fitness is 0.589.

As for U47A G63A, the yeast fitness was found to be 0.823.

G6C U26C C31A G38C: the yeast fitness is at most 0.5.

For the variant C29U C31U U54G A65C G67A, the yeast fitness was 0.549.

As to C24U A69G, the yeast fitness came to 0.998.

G18A C30G G38C: the yeast fitness was 0.529.

With C62U C66U G67A, the yeast fitness was found to be 0.52.

For G9A G25U A36U G56C A65C, the yeast fitness was 0.717.

Regarding C27A U53A, the yeast fitness amounted to 0.639.

A21U U32C C49U A57C: the yeast fitness was determined as 0.595.

With A14U A36U A45G, the yeast fitness is at most 0.5.

As to C4G G23C C66A, the yeast fitness was at most 0.5.

Turning to A21U G23C A36U, the yeast fitness was at most 0.5.

In the case of C33A C49U G52A A70C, the yeast fitness is at most 0.5.

As to U2A U7G A42G A45U G52A U64C A69U, the yeast fitness is at most 0.5.

In the case of U2C G48C C49U U53C, the yeast fitness was at most 0.5.

Turning to G23C G67A, the yeast fitness is 0.56.

On to A45U A65G A70C, for which the yeast fitness was determined as 0.754.

In the case of A21U C31G U32A, the yeast fitness was 0.585.

In the case of G10A C31A A37C, the yeast fitness is at most 0.5.

Regarding C4G A37C G51A, the yeast fitness came out at 0.628.

Turning to A40C A57C, the yeast fitness is 0.637.

Turning to G6A A15G U54G C55U, the yeast fitness was at most 0.5.

For the variant C11A U28A C61G C62G, the yeast fitness turned out to be 0.556.

For A20C U35C G51C C60G A70U, the yeast fitness is at most 0.5.

As to C27G C31A A69U, the yeast fitness is 0.589.

For the variant G18C A40C C49G, the yeast fitness is at most 0.5.

On to A37G C55G U64C, for which the yeast fitness was 0.633.

For the variant A45C G48A, the yeast fitness was found to be 0.828.

Take U2C A40C C66A: the yeast fitness is at most 0.5.

In the case of G58U C66A A70C, the yeast fitness stood at 0.665.

Turning to C22A U32C, the yeast fitness turned out to be 0.869.

For C4A A20U U32C A43U, the yeast fitness was at most 0.5.

As for G38C A69U A70C, the yeast fitness was determined as 0.557.

In the case of C22U G44A C46G G51A C66G, the yeast fitness is at most 0.5.

Consider U26C C27G C34G G67A, for which the yeast fitness is at most 0.5.

On to C34A G41A C62U, for which the yeast fitness is at most 0.5.

On to U7A C30U C33U C46U G68U, for which the yeast fitness was at most 0.5.

For C4U G23C U47C C49A G68C, the yeast fitness is at most 0.5.

Take A14C C29U A36G A45U: the yeast fitness came to 0.543.

As to G6U A40G C49A C61G, the yeast fitness is at most 0.5.

Take U2A C5U G38A C55A: the yeast fitness was at most 0.5.

Consider C29G A42C G51A A70U, for which the yeast fitness is at most 0.5.

On to G38C A45U G63C C66G, for which the yeast fitness was at most 0.5.

With C24G A36C, the yeast fitness was found to be 0.531.

Consider C5G U19C C24U, for which the yeast fitness is 0.684.

Consider G6A A20G C24U, for which the yeast fitness was found to be 0.612.

With C22A A45C C66A, the yeast fitness was at most 0.5.

With C5G G23A U32C C61A, the yeast fitness was at most 0.5.

Regarding C31A C34G A43C C61U, the yeast fitness is at most 0.5.

Regarding C5G A42C C60A, the yeast fitness was at most 0.5.

For the variant G17A A45G A65U, the yeast fitness is 0.559.

As for C5G U7C C11G A40G A57U, the yeast fitness was 0.542.

Consider C49A U59A, for which the yeast fitness is 0.681.

G23A C31U A70U: the yeast fitness came out at 0.528.

Regarding U2A U28C G41C U54A G67U, the yeast fitness is at most 0.5.

Regarding G10C G38A C61A, the yeast fitness is 0.618.

In the case of U2A C24U, the yeast fitness was 0.95.

C24G C30G G52A C60A: the yeast fitness is at most 0.5.

For the variant U13C C27G U35G C49G A57C, the yeast fitness was at most 0.5.

For C30G G38A, the yeast fitness stood at 0.572.

Regarding C46U C61G A70C, the yeast fitness was at most 0.5.

As to A21G C30A C31U A57G A65U A69U, the yeast fitness is at most 0.5.

For C11U C33G A36U A42G, the yeast fitness was at most 0.5.

A40G C66U: the yeast fitness came out at 0.792.

Take G12A A20C C24G U54A C60G C66U: the yeast fitness is at most 0.5.

As for G10A C24G C34U, the yeast fitness was at most 0.5.

For G6C A21U, the yeast fitness came out at 0.673.

For U3C C24G G44A, the yeast fitness was at most 0.5.

Turning to C30A G56C, the yeast fitness is 0.639.

With A42G C49G U54C G63C A70U, the yeast fitness was 0.547.

Take C30U C66U: the yeast fitness came out at 0.777.

As to A14C A15U C62G, the yeast fitness is at most 0.5.

As for G12C A21U C34U A69C, the yeast fitness is at most 0.5.

On to U28G C31A C61U, for which the yeast fitness was at most 0.5.

With C34A C60G A70C, the yeast fitness is at most 0.5.

Regarding A45U G50A G63A G68C A69U, the yeast fitness is at most 0.5.

Consider C29G A37U C46U, for which the yeast fitness was at most 0.5.

Consider C27G A42U C55U A70C, for which the yeast fitness was at most 0.5.

For the variant G9A A14G C22U C31A C34U A36C A45C C61U U64A, the yeast fitness was 0.546.

A15G G63C: the yeast fitness was found to be 0.918.

As to A14G A15G U32A, the yeast fitness was at most 0.5.

As to A14C C24U A36G, the yeast fitness was determined as 0.591.

In the case of C4U G12A C46U, the yeast fitness was 0.728.

Turning to A14C A20U G25C A43C C66U, the yeast fitness is at most 0.5.

As to C11U U53C A57C, the yeast fitness was at most 0.5.

With C29U C33G G52A G58C, the yeast fitness amounted to 0.596.

For A20G A43C, the yeast fitness amounted to 1.09.

As for U3C C33G A69C, the yeast fitness stood at 0.621.

With U8G C24A C30G A40G U47G C55U C66U A70C, the yeast fitness is at most 0.5.

Regarding A21G A43C C60A, the yeast fitness was at most 0.5.

Consider U3C A57G, for which the yeast fitness came to 0.714.

Turning to U47G U64C, the yeast fitness came to 0.622.

U3C C30A: the yeast fitness was 1.06.

Turning to U16C U35C A57C, the yeast fitness came to 0.532.

As for C4A U35C A57U, the yeast fitness is at most 0.5.

For C22G A36G C46U, the yeast fitness turned out to be 0.709.

In the case of C31A A37C U47C G67A, the yeast fitness was at most 0.5.

Regarding U3A A37C C60A A70G, the yeast fitness is at most 0.5.

On to G6A U13A U19C A40U G67A, for which the yeast fitness was at most 0.5.

For A65G G68U, the yeast fitness was 0.809.

In the case of G6A C24U U59C A69C, the yeast fitness is at most 0.5.

For the variant C61U A70U, the yeast fitness stood at 1.04.

Turning to C5G A65U, the yeast fitness stood at 0.796.

As for C11G, the yeast fitness was found to be 0.661.

On to U3A A21C G25U A43C C61A C62U, for which the yeast fitness turned out to be 0.592.

As to G44A G58A, the yeast fitness came out at 0.955.

U16C C24U C29A C31G C34G: the yeast fitness was at most 0.5.

As to A36U G68C, the yeast fitness was found to be 0.698.

A20G G25A C49U: the yeast fitness was found to be 0.781.

As for C22U U26A U47C C62A, the yeast fitness was at most 0.5.

Take C4A G17A C60G: the yeast fitness worked out at 0.697.

Consider G23C A37U U47C C55U C60G C66U, for which the yeast fitness is at most 0.5.

As to C5U G12A A69C, the yeast fitness was determined as 0.724.

Regarding C5A A20G U32G A43C A45U, the yeast fitness is at most 0.5.

Regarding G9C A42G C62G A69G, the yeast fitness was at most 0.5.

Regarding G63C G67C A70C, the yeast fitness was 0.778.

Turning to G10A A21U U53A C66U, the yeast fitness is at most 0.5.

For C5U U16G A43U G58A, the yeast fitness is at most 0.5.

C27A A36G C61U: the yeast fitness was at most 0.5.

For C29G U32G G38A C46U A70U, the yeast fitness is at most 0.5.

Turning to U3C G10A G23A C62G G67A, the yeast fitness is at most 0.5.

A36G G58A C60U: the yeast fitness was at most 0.5.

Consider U3A G10A U32G C66A, for which the yeast fitness was at most 0.5.

G51C U53A: the yeast fitness was 0.544.

In the case of C4G A40U A45U, the yeast fitness was determined as 0.546.

Consider C5U A57U G63A, for which the yeast fitness is at most 0.5.

Take G12C C24U A40U: the yeast fitness was at most 0.5.

Regarding C4U C5G A45G, the yeast fitness came out at 0.634.

Take G10C U19A C29G C34U: the yeast fitness is at most 0.5.

As to U16A A21U A42U, the yeast fitness was determined as 0.591.

Consider U8A C30A A65G, for which the yeast fitness was found to be 0.543.

Take C11U G38A A40U G52C: the yeast fitness was found to be 0.568.

As for C11U A40U C46A, the yeast fitness was 0.74.

With C11U G38C G48A, the yeast fitness was found to be 0.57.

Consider C4G C27A C46U, for which the yeast fitness was 0.539.

On to G25C C33A A43C G68A, for which the yeast fitness is at most 0.5.

With G10C A20U A42G C60G, the yeast fitness is at most 0.5.

Regarding U7C C33A C49A, the yeast fitness is at most 0.5.

With C4A U8G U64C, the yeast fitness amounted to 0.545.

Regarding G39C A43G A57C, the yeast fitness was at most 0.5.

Take C5G C33A U64A: the yeast fitness was at most 0.5.

With U2G A40C G63A G68C, the yeast fitness is at most 0.5.
